STAT3 inh-1 = STAT3 signaling inhibition; U3A cells, IL-6 STAT3-luciferase reporter, luminescence; host cell line lacks STAT1; inhibition, % at 5.5 µM; 190,000 tested, 0.89% active; AID 862;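 active = inhibition above the mean inhibition across all screened compounds plus 3 SD, cut at about 44% in these data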;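 note: 0% = DMSO only wells and 100% = 100 µM nifuroxazide control wells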
STAT3 act = activators of IL-6 induced STAT3 signaling; U3A cells, IL-6 STAT3-luciferase reporter, luminescence; 100% = signal with IL-6 EC80 alone; activation (% of control), % at 5.6 µM; 190,000 tested, 0.91% active; AID 871;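 active = activation above the screen-wide mean of compound activation plus 3 SD, cut at about 130% in these data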;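 note: 0% = background luminescence of wells with medium and substrate only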
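Assay system – human STAT1-deficient U3A cells with stable STAT3-luciferase reporter · Also added – IL-6 (33 ng/mL) · Schedule – compound 1 h, then IL-6 6 h at 37 °C · Technique – reporter luminescence signal · Evaluation – % activation versus median of IL-6-stimulated wells · Benchmarks – IL-6-only wells as 100% reference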
NF-kB neuron act = raises NF-kB expression in human neuronal cells. NF-kB reporter expression; hits give high values. fold change at 12.5 µM. 190,000 tested, 1.6% active. AID 1239; in the data active = fold change above about 3.3
STAT1 inh = inhibitors of IFN-gamma induced STAT1 signaling. NIH 3T3 STAT1-luciferase reporter, luminescence. inhibition, % at 5.5 µM. 200,000 tested, 0.35% active;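 active = inhibition above a set limit, the mean inhibition across all tested compounds plus 3 SD, cut at about 34% in these data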;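 note: 0% = IFN-gamma with DMSO and 100% = IFN-gamma with 300 µM nifuroxazide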
APP 5'UTR act = activates APP 5'UTR luciferase reporter | SH-SY5Y APP 5'UTR luciferase reporter, luminescence; zero percent = DMSO vehicle wells | activation, % at 2 µM | 190,000 tested, 1% active;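 active = activation above a set limit, based on mean plus 3 SD of controls, cut at about 140% in these data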
STAT1 activator = activators of IFN-gamma induced STAT1 signaling; NIH 3T3 STAT1-luciferase reporter, luminescence; 100% = IFN-gamma alone, no compound; activation (% of control), % at 5.5 µM; 200,000 tested, 2.6% active; AID 932;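 active = activation above the screen-wide mean activation plus 3 SD, cut at about 130% in these data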;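 note: raw ratio to IFN-gamma control signal so 100% means no change and 0% no light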
STAT3 inh-2 = confirmation of STAT3 signaling inhibitors | shares compounds with STAT3 inh-1 | U3A cells, IL-6 STAT3 luciferase reporter, luminescence; cell line lacks STAT1 | inhibition, % at 5.7 µM | 1,200 tested, 45% active;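 active = inhibition above the hit cutoff computed for the primary STAT3 screen, cut at about 44% in these data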;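 note: 0% = IL-6 plus DMSO and 100% = IL-6 plus nifuroxazide control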
NFkB inh 2 = inhibits NF-kappaB, counter-screen to STAT3 inhibitors. shares compounds with STAT3 inh-1. inhibition, % at 5.7 µM. 1,200 tested, 36% active. HEK293T NF-kB luciferase reporter, TNF-alpha induced;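 active = inhibition above the mean of solvent-only control wells plus 3 SD, cutoff set per campaign, cut at about 13% in these data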;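 note: 0% = TNF-alpha with DMSO and 100% = TNF-alpha with MG high control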
STAT1 inh STAT3c = STAT1 inhibition in STAT3 inhibitor counter-screen; shares compounds with STAT3 inh-1; NIH 3T3 STAT1-luciferase reporter, IFN-gamma induced, luminescence; inhibition, % at 5.7 µM; 1,200 tested, 27% active;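 active = inhibition above the mean plus 3 SD of solvent-only control wells, limit set per screening run, cut at about 16% in these data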;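 note: 0% = DMSO with IFN-gamma and 100% = nifuroxazide control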
* marks the source's active call; other numbers are inactive results; nt = no result shown. Shown are actives, neighbours in structure and some others; about 5.1% of the full set was active somewhere.

SMILES | STAT3 inh-1 | STAT3 act | NF-kB neuron act | STAT1 inh | APP 5'UTR act | STAT1 activator | STAT3 inh-2 | NFkB inh 2 | STAT1 inh STAT3c
CCn1c2c(c(=N)c3c1CCC3)CCC2 | 9 | 95 | 0.91 | -4 | 2 | 104 | nt | nt | nt
O=C(NCc1cccs1)c1cc(-c2ccccc2)on1 | -3 | 105 | 2.9 | -26 | 85 | 124 | nt | nt | nt
O=C1C(=C2SCCCS2)CC/C1=C\c1ccc(F)cc1 | 115* | 11 | 2.4 | 31 | 49 | 73 | 93* | 81* | -2
Cc1ccc(-c2ccc(/C=N/N3C(=O)C4C5C=CC(CC5)C4C3=O)o2)c([N+](=O)[O-])c1 (stereo not drawn) | 9 | 97 | 0.95 | -2 | 3 | 102 | nt | nt | nt
CC(=O)/C(N=Nc1ccc2c(c1)OCCO2)=C(\C)O | 68* | 44 | 2 | 19 | 16 | 82 | -6 | -10 | -92
CC(NC(N)=O)C(=O)NCC(=O)OCc1ccccc1 (stereo not drawn) | -6 | 108 | 1 | -10 | -3 | 107 | nt | nt | nt
COc1ccc(-c2csc(/N=C/N(C)C)n2)cc1OC | -10 | 108 | 1.4 | -15 | 19 | 114 | nt | nt | nt
CC(=O)/C(=C/c1ccccc1)C(=O)Nc1ccccc1C | 14 | 92 | 1.1 | 12 | 6 | 87 | nt | nt | nt
O=C(CSc1nnc(NC(=O)c2ccc3c(c2)OCO3)s1)NCc1ccco1 | 53* | 58 | 1.4 | 23 | 83 | 77 | 22 | 3 | -18
Cc1ccnc(Nc2nc3ccccc3o2)n1 | 43* | 64 | 1.5 | 13 | 140* | 85 | 17 | -18 | -60
CN(C)c1ccc(/C=c2\sc3n(c2=O)CCCN=3)cc1 | 64* | 46 | 5.7* | -55 | 142* | 150* | 11 | -20 | -179
CC(C)(C)c1ccc(C(=O)N2CCCCCC2=O)cc1 | 45* | 64 | 0.46 | 19 | -57 | 82 | 64* | 35* | 30*
FC(F)(F)c1cnc(-c2cnc(-c3ccccn3)nc2)c(Cl)c1 | 48* | 63 | 1.1 | -9 | 121 | 108 | 16 | -23 | -57
CCOC(=O)c1ccc(NC(=O)c2ccc(C)c(S(=O)(=O)N3CCOCC3)c2)cc1 | 72* | 40 | 0.35 | 8 | -9 | 99 | 69* | 22* | 14
O=C(NCCOc1ccccc1)c1ccc2c(c1)OCO2 | 76* | 39 | 1.4 | 19 | 120 | 83 | 39 | 26* | -20
CCc1nnc(NC(=O)c2cc3c(s2)CCCCC3)s1 | 13 | 92 | nt | -22 | 32 | 120 | nt | nt | nt
O=[N+]([O-])c1cc(C(F)(F)F)ccc1NCCCN1CCOCC1 | -5 | 108 | 1.2 | -9 | -5 | 106 | nt | nt | nt
CCCCCCCCCn1c2c(c(=N)c3c1CCC3)CCC2 | 82* | 33 | 2.1 | 28 | -18 | 74 | 85* | 59* | 30*
COc1ccc(NC(=O)Nc2ccc(F)c(Cl)c2)cc1 | 11 | 95 | 2.6 | -13 | 106 | 112 | nt | nt | nt
CC(=O)c1cnc2cc(C)nn2c1C | -8 | 112 | 1 | -13 | -1 | 112 | nt | nt | nt
CCOc1ccc(NC(=O)Cn2cncc2-c2ccc([N+](=O)[O-])cc2)cc1 | 2 | 103 | 1.5 | -18 | -8 | 117 | nt | nt | nt
C1=C(CCNc2ncnc3c2[nH]c2ccccc23)CCCC1 | 83* | 32 | 0.66 | 29 | 25 | 74 | 78* | 41* | 32*
O=C(Nc1ccc(F)c(F)c1)c1ccc(F)c(S(=O)(=O)N2CCOCC2)c1 | 46* | 65 | 0.83 | 14 | -2 | 87 | 19 | 6 | 2
COc1ccc(C(=O)NC(=O)Nc2ncccc2C)cc1 | 14 | 89 | 1.8 | -31 | 16 | 124 | nt | nt | nt
CCCCNC(=O)COC(=O)c1c2c(nc3ccccc13)/C(=C/c1cccs1)CC2 | 4 | 99 | 0.7 | 28 | 60 | 76 | nt | nt | nt
SMILES | STAT3 inh-1 | STAT3 act | NF-kB neuron act | STAT1 inh | APP 5'UTR act | STAT1 activator | STAT3 inh-2 | NFkB inh 2 | STAT1 inh STAT3c
CC1(C)CC(=O)c2sc(NC(=O)c3cccs3)nc2C1 | 44* | 66 | 3.4* | 8 | 118 | 103 | 18 | -14 | -10
CCOC(=O)c1ccc(NC(=O)c2cccc(S(=O)(=O)N3CCOCC3)c2)cc1 | 58* | 56 | 0.63 | 9 | 2 | 92 | 37 | 3 | -4
Cc1ccn(-c2n[nH]c(C)c2[N+](=O)[O-])n1 | 8 | 99 | 0.92 | 0 | 1 | 99 | nt | nt | nt
Cc1ccc(-c2nc3ccc([N+](=O)[O-])cc3[nH]2)cc1 | 77* | 40 | 5.9* | 31 | 152* | 71 | 32 | -15 | -127
CCc1c(C)nc2ncnn2c1NCCc1ccc(Cl)cc1 | 54* | 56 | 0.89 | 23 | -5 | 77 | 59* | 16* | 25*
CCCNC(=O)CSCc1nc(-c2ccc(SC)cc2)oc1C | 17 | 95 | 1.1 | 13 | 8 | 87 | nt | nt | nt
Cc1cc(-c2cn3ccccc3n2)c(C)n1-c1ccccc1 | 58* | 55 | 2.6 | 0 | 176* | 100 | 21 | -18 | -83
O=C(/C=C/c1ccccc1Cl)Nc1cccc(O)c1 | 64* | 48 | 12* | 32 | 191* | 69 | 24 | 14* | 17*
O=C(Nc1ccc(Oc2ccccc2)cc1)C1CCN(c2c3c(nc4ncnn24)CCC3)CC1 | 52* | 61 | 0.37 | 21 | 11 | 81 | 47* | -4 | 11
COc1cc2c(cc1OC)C(c1ccc(-c3ccc(Cl)cc3Cl)o1)=NCC2 | 63* | 52 | 0.88 | 5 | 1 | 95 | 53* | 16* | -3
CC(=O)c1cccc(N=c2scc(-c3ccc(S(=O)(=O)N4CCOCC4)cc3)n2CCO)c1 | 75* | 38 | 1.1 | 24 | -17 | 79 | 77* | 27* | 25*
O=C(N/N=C/c1ccc(Br)s1)c1c[nH]c2ccccc12 | -14 | 114 | 1.2 | -43 | 64 | 138* | nt | nt | nt
Cc1ccn2cc(-c3ccc4c(c3)NC(=O)CO4)nc2c1 | 46* | 66 | 1.1 | -18 | 120 | 114 | 19 | -25 | -76
CCOc1cccc2cc(-c3cn4cc(C)ccc4n3)c(=O)oc12 | 69* | 43 | 3.5* | -45 | -3 | 141* | 39 | -17 | -82
COc1cc(O)cc2occ(-c3ccc(O)cc3)c(=O)c12 | nt | nt | 1.4 | -6 | 11 | 104 | nt | nt | nt
Cc1cc(C(=O)Nc2sc3c(c2C#N)CCCC3)no1 | 4 | 101 | 3.1 | -22 | 92 | 119 | nt | nt | nt
O=C(O)c1ccccc1Nc1ccccc1C(=O)O | 4 | 100 | 1.1 | 1 | -2 | 99 | nt | nt | nt
O=C(O)C1CC=CCC1C(=O)Nc1ccccc1 (stereo not drawn) | 14 | 94 | 1.1 | -5 | 15 | 105 | nt | nt | nt
